Measured values: ChEMBL document CHEMBL1828603, “Synthesis, antimicrobial activity and possible mechanism of action of 9-bromo-substituted indolizinoquinoline-5,12-dione derivatives” (2011)
Values after ≈ are worked out from the molar mass of the structure shown. Active and inactive are the calls of the source. The rule behind the calls is not given here.

Columns and labels:
[1] = system: Escherichia coli; test: Antimicrobial activity against Escherichia coli ATCC 25922 by broth microdilution method; type: functional
Method in brief: (§1)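 Two-fold broth microdilution in Mueller-Hinton broth. Compound in DMSO added to bacterial culture at 5 × 10^5 cells/ml, starting at 64 µg/ml, then serially doubled down. Incubated at 37 °C overnight and read as OD600. MIC taken as the minimum inhibitory concentration, obtained in at least two independent experiments.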

[2] = system: Pseudomonas aeruginosa; test: Antimicrobial activity against Pseudomonas aeruginosa ATCC 27853 by broth microdilution method; type: functional; method in brief: as §1
[3] = system: Salmonella enterica subsp. enterica serovar Paratyphi B; test: Antimicrobial activity against Salmonella paratyphi B CMCC 50094 by broth microdilution method; type: functional
Method in brief: (§2)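 Two-fold serial dilution in Mueller-Hinton broth, starting at 64 µg/ml. Compound was added as a DMSO solution to bacterial culture at 5 × 10^5 cells/ml, then double-diluted. Plates were incubated overnight at 37 °C and OD600 was read. MIC was taken from at least two independent experiments.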

[4] = system: Streptococcus; test: Antimicrobial activity against hemolytic Streptococcus Group B CMCC 32210 by broth microdilution method; type: functional; method in brief: as §1
[5] = system: Staphylococcus aureus; test: Antimicrobial activity against Staphylococcus aureus ATCC 25923 by broth microdilution method; type: functional; method in brief: as §1
[6] = system: Staphylococcus epidermidis; test: Antimicrobial activity against Staphylococcus epidermidis ATCC 12228 by broth microdilution method; type: functional; method in brief: as §1
[7] = system: Enterococcus faecalis; test: Antimicrobial activity against Enterococcus faecalis ATCC 29212 by broth microdilution method; type: functional; method in brief: as §1
[8] = system: Staphylococcus aureus; test: Antimicrobial activity against methicillin-resistant Staphylococcus aureus ATCC 43300 by broth microdilution method; type: functional; method in brief: as §2
[9] = system: Candida albicans; test: Antifungal activity against Candida albicans ATCC 10231 by broth microdilution method; type: functional
[10] = target: DNA gyrase (Staphylococcus aureus) (UniProt P0A0K8+P20831); test: Inhibition of Staphylococcus aureus DNA gyrase supercoiling activity using pHOT1 DNA as substrate at 125 uM after 60 mins by agarose gel electrophoretic analysis; type: protein-complex assay
Method in brief: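 Supercoiling assay with 1 U DNA gyrase (E. coli or S. aureus) and 0.5 µg relaxed pHOT1 DNA in Tris–HCl pH 7.5 buffer (KCl, MgCl2, DTT, spermidine, 1 mM ATP, glycerol, BSA), ± compound, 37 °C for 60 min. Stopped with proteinase K, run on 1% agarose in TAE at 3 V/cm, stained with Gel Red and imaged under UV.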

[11] = system: Staphylococcus aureus; test: Inhibition of Staphylococcus aureus topoisomerase 4-mediated relaxation of supercoiled pBR322 DNA at 1 uM after 30 mins by agarose gel electrophoretic analysis
Method in brief: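 Relaxation assay with 1 U Topo IV and 0.5 µg supercoiled pBR322 DNA in HEPES–KOH pH 7.6 buffer (potassium glutamate, magnesium acetate, DTT, 1 mM ATP, BSA), 37 °C for 30 min. Stopped with chloroform/iso-amyl alcohol (24:1), then run on 1% agarose gel in TAE at 5 V/cm.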

[12] = system: Escherichia coli; test: Inhibition of Escherichia coli topoisomerase 4 assessed as decatenation of kDNA at 25 uM after 30 mins by electrophoresis
Method in brief: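 Decatenation assay with 1 U Topo IV and 200 ng catenated kDNA in HEPES–KOH pH 7.6 buffer (potassium glutamate, magnesium acetate, DTT, 1 mM ATP, BSA), 37 °C for 30 min. Stopped with chloroform/iso-amyl alcohol (24:1), then run on 1% agarose gel in TAE at 10 V/cm.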

[13] = system: Escherichia coli; details: 1 to 125 uM

DNA gyrase (Staphylococcus aureus), sequence (P0A0K8 2-644 limits assumed): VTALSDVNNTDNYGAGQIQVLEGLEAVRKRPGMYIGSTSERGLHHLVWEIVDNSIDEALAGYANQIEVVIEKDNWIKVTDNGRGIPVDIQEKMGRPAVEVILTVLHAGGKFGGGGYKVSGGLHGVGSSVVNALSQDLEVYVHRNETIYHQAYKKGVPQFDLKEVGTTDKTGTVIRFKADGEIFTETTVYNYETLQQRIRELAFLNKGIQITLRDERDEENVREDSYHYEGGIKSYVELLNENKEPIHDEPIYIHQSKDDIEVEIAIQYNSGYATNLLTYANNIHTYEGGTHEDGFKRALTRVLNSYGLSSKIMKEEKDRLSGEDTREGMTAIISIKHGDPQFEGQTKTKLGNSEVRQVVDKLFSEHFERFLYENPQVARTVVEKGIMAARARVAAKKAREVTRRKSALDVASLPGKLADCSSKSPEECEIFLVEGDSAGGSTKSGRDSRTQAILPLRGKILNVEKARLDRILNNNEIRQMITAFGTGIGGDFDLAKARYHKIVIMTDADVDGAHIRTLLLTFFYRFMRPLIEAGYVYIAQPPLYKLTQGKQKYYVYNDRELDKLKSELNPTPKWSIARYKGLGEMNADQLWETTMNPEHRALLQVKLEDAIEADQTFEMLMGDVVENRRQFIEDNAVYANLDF
DNA gyrase (Staphylococcus aureus), sequence (P20831 whole entry partner): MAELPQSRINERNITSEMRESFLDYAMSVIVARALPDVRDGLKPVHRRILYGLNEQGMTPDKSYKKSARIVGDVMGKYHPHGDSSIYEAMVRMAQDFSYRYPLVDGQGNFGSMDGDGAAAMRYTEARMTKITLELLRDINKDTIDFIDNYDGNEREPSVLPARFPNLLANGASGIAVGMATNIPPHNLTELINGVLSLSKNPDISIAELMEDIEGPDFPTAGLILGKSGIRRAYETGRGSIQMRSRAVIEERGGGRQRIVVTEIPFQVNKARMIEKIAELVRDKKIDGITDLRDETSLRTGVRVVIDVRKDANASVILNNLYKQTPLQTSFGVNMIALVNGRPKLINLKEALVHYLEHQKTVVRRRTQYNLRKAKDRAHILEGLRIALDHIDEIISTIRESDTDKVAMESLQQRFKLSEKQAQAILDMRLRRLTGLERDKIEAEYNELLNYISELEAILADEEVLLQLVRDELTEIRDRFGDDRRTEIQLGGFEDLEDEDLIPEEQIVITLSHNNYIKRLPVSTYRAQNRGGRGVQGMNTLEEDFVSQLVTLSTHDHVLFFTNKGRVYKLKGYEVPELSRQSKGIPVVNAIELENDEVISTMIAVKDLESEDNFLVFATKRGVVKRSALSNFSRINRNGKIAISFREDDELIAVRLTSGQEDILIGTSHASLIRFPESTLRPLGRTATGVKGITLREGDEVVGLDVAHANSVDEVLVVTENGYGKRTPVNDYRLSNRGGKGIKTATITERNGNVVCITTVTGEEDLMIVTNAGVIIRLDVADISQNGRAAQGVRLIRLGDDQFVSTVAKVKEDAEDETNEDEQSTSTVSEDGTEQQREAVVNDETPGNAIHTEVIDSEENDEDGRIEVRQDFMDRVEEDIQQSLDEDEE

Row | Compound | MIC [1] [µg/mL] | MIC [2] [µg/mL] | MIC [3] [µg/mL] | MIC [4] [µg/mL] | MIC [5] [µg/mL] | MIC [6] [µg/mL] | MIC [7] [µg/mL] | MIC [8] [µg/mL] | MIC [9] [µg/mL] | inhibition [10] | inhibition [11] | inhibition [12] | inhibition [13]
1 | CCN(CC)CCNC(=O)c1c2c(n3cc(Br)ccc13)C(=O)c1ncccc1C2=O | > 64 | > 64 | > 64 | 0.5 (≈ 1.07 µM) | 4 (≈ 8.52 µM) | 2 (≈ 4.26 µM) | 4 (≈ 8.52 µM) | 4 (≈ 8.52 µM) | > 64 | – | – | – | –
2 | O=C(O)c1cn(C2CC2)c2cc(N3CCNCC3)c(F)cc2c1=O | – | – | – | – | – | – | – | – | – | inactive | Active | Active | Active
3 | CCN(CC)C(=O)c1c2c(n3cc(Br)ccc13)C(=O)c1ncccc1C2=O | > 64 | > 64 | > 64 | 8 (≈ 18.8 µM) | 8 (≈ 18.8 µM) | 16 (≈ 37.5 µM) | 16 (≈ 37.5 µM) | 16 (≈ 37.5 µM) | > 64 | – | – | – | –
4 | O=C1c2cccnc2C(=O)c2c1c(C(=O)N1CCSCC1)c1ccc(Br)cn21 | > 64 | > 64 | > 64 | 64 (≈ 140 µM) | > 64 | > 64 | > 64 | 64 (≈ 140 µM) | > 64 | – | – | – | –
5 | O=C1c2cccnc2C(=O)c2c1c(C(=O)OCCN1CCOCC1)c1ccc(Br)cn21 | 32 (≈ 66.1 µM) | > 64 | > 64 | 0.063 (≈ 0.13 µM) | 0.25 (≈ 0.516 µM) | 0.25 (≈ 0.516 µM) | 0.13 (≈ 0.268 µM) | 0.25 (≈ 0.516 µM) | > 64 | – | – | – | –
6 | O=C1c2cccnc2C(=O)c2c1c(C(=O)NCCCN1CCCC1)c1ccc(Br)cn21 | > 64 | > 64 | > 64 | 1 (≈ 2.08 µM) | 8 (≈ 16.6 µM) | 4 (≈ 8.31 µM) | 4 (≈ 8.31 µM) | 4 (≈ 8.31 µM) | > 64 | – | – | – | –
7 | CC(=O)N1CCN(C(=O)c2c3c(n4cc(Br)ccc24)C(=O)c2ncccc2C3=O)CC1 | > 64 | > 64 | > 64 | 16 (≈ 33.2 µM) | 64 (≈ 133 µM) | > 64 | > 64 | > 64 | > 64 | – | – | – | –
8 | CCN(CC)CCCNC(=O)c1c2c(n3cc(Br)ccc13)C(=O)c1ncccc1C2=O | > 64 | > 64 | > 64 | 1 (≈ 2.07 µM) | 8 (≈ 16.6 µM) | 4 (≈ 8.28 µM) | 4 (≈ 8.28 µM) | 8 (≈ 16.6 µM) | > 64 | – | – | – | –
9 | O=C1c2cccnc2C(=O)c2c1c(C(=O)NCCCN1CCOCC1)c1ccc(Br)cn21 | > 64 | > 64 | > 64 | 1 (≈ 2.01 µM) | 8 (≈ 16.1 µM) | 4 (≈ 8.04 µM) | 4 (≈ 8.04 µM) | 4 (≈ 8.04 µM) | > 64 | – | – | – | –
10 | O=C1c2cccnc2C(=O)c2c1c(C(=O)NCCN1CCCC1)c1ccc(Br)cn21 | > 64 | > 64 | > 64 | 0.5 (≈ 1.07 µM) | 4 (≈ 8.56 µM) | 1 (≈ 2.14 µM) | 2 (≈ 4.28 µM) | 4 (≈ 8.56 µM) | > 64 | – | – | – | –
11 | CN(C)CCCNC(=O)c1c2c(n3cc(Br)ccc13)C(=O)c1ncccc1C2=O | > 64 | > 64 | > 64 | 1 (≈ 2.2 µM) | 4 (≈ 8.79 µM) | 8 (≈ 17.6 µM) | 4 (≈ 8.79 µM) | 4 (≈ 8.79 µM) | > 64 | – | – | – | –
12 | O=C1c2cccnc2C(=O)c2c1c(C(=O)OCCN1CCCCC1)c1ccc(Br)cn21 | 4 (≈ 8.29 µM) | > 64 | 16 (≈ 33.2 µM) | 0.031 (≈ 0.0643 µM) | 0.063 (≈ 0.131 µM) | 0.063 (≈ 0.131 µM) | 0.031 (≈ 0.0643 µM) | 0.5 (≈ 1.04 µM) | > 64 | – | – | – | –
